Measured values as given in ChEMBL document CHEMBL2021916, “Aflaquinolones A-G: secondary metabolites from marine and fungicolous isolates of Aspergillus spp” (J Nat Prod, 2012).

How the values were obtained:
MDA-MB-231 = assay: Cytotoxicity against human MDA-MB-231 cells after 48 hrs by EZ-CyTox enhanced cell viability assay; assay type: functional, cell-based; details: MDA-MB-231, 48 h
How it was run: (§1)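 Seeding densities: K562 3 × 10⁴, B16F10 3 × 10³, HL-60 1 × 10⁵, MDA-MB-231 5 × 10³ and Hep3B 5 × 10³ cells per well. Cells were exposed for 48 h to test compounds supplied as DMSO solutions. Viability was read with the EZ-CyTox enhanced cell viability kit as absorbance at 450 nm.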

HL-60 = assay: Cytotoxicity against human HL60 cells after 48 hrs by EZ-CyTox enhanced cell viability assay; assay type: functional, cell-based; details: HL-60, 48 h; how it was run: as §1
B16-F10 = assay: Cytotoxicity against mouse B16F10 cells after 48 hrs by EZ-CyTox enhanced cell viability assay; assay type: functional, cell-based; details: B16-F10, 48 h; how it was run: as §1
K562 = assay: Cytotoxicity against human K562 cells after 48 hrs by EZ-CyTox enhanced cell viability assay; assay type: functional, cell-based; details: K562, 48 h; how it was run: as §1
[1] = Cytotoxicity against human Hep3B cells after 48 hrs by EZ-CyTox enhanced cell viability assay; assay type: functional, cell-based, Hep 3B2; how it was run: as §1

Measured: IC50

CO[C@@H]1C(=O)Nc2ccc(/C=C/[C@]3(C)CCC(=O)[C@@H](C)C3)c(O)c2[C@@]1(O)c1ccccc1 [AFLAQUINOLONE A]
> 80 µM: all assays above

CO[C@@H]1C(=O)Nc2ccc(/C=C/[C@]3(C)CC[C@@H](O)[C@@H](C)C3)c(O)c2[C@@]1(O)c1ccccc1 [AFLAQUINOLONE B]
> 80 µM: all assays above

CO[C@@H]1C(=O)Nc2ccc(/C=C/[C@@]3(C)CCC(=O)[C@H](C)C3)c(O)c2[C@@]1(O)c1ccccc1 [AFLAQUINOLONE C]
> 80 µM: all assays above

CO[C@@H]1C(=O)Nc2cccc(O)c2[C@@]1(O)c1ccccc1 [AFLAQUINOLONE E]
> 80 µM: all assays above

O=C1Nc2ccccc2[C@@](O)(c2ccccc2)[C@@H]1O [AFLAQUINOLONE F]
> 80 µM: all assays above

O=C1Nc2ccccc2[C@@](O)(c2ccccc2)[C@H]1O [AFLAQUINOLONE G]
> 80 µM: all assays above
